Measured values taken from ChEMBL document CHEMBL2424526, “Thrombin inhibitory activity of some polyphenolic compounds” (Med Chem Res, 2013).
Activity calls are given as the source filed them. The calls are words filed in the database; no cut-off is given here.

Experiments:
Prothrombin [1] = molecular target: T1, Prothrombin (Homo sapiens, UniProt P00734); assay: Competitive inhibition of human thrombin using D-Phe-Pip-Arg-pNA as substrate preincubated for 10 mins followed by substrate addition measured every 12 secs for 10 mins by Lineweaver-Burk plot analysis
Prothrombin [2] = molecular target: T1, Prothrombin; assay: Inhibition of human thrombin assessed as inhibition of fibrinogen polymerization preincubated for 10 mins followed by fibrionogen addition measured for 20 mins
Method in brief: (§1)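 Thrombin preincubated with compound 10 min at 37 °C, then added (final 10.4 nM) to human fibrinogen (3 mg/ml) in 50 mM TBS with 5 mM CaCl2, pH 7.4. Turbidity at 595 nm read every 12 s for 20 min at 37 °C. Vmax expressed as % of solvent control; 12 independent experiments in duplicate.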

Prothrombin [3] = molecular target: T1, Prothrombin; conditions: 125 to 1000 uM
Prothrombin [4] = molecular target: T1, Prothrombin; assay: Inhibition of human thrombin assessed as equilibrium association constant at 50 to 1000 uM by BIAcore analysis
Prothrombin [5] = molecular target: T1, Prothrombin; conditions: 125 to 1000 uM; remark: listed apart in the source
Prothrombin [6] = molecular target: T1, Prothrombin; assay: Inhibition of human thrombin amidolytic activity using D-Phe-Pip-Arg-pNA as substrate preincubated for 10 mins followed by substrate addition measured every 12 secs for 10 mins by spectrophotometric analysis
Prothrombin [7] = molecular target: T1, Prothrombin; assay: Inhibition of human thrombin amidolytic activity using D-Phe-Pip-Arg-pNA as substrate at 0.1 to 1000 uM preincubated for 10 mins followed by substrate addition measured every 12 secs for 10 mins by spectrophotometric analysis
Method in brief: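 Human plasma thrombin (17.6 nM in 50 mM TBS pH 7.4) preincubated 10 min at 37 °C with compound (from 10 mM stocks in 50% DMSO; final DMSO 5%, final thrombin 15.8 nM), then added to 3 mM D-Phe-Pip-Arg-pNA stock.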

Prothrombin [8] = molecular target: T1, Prothrombin; assay: Inhibition of human thrombin assessed as decrease in platelet aggregation preincubated for 10 mins measured for 10 mins by dual channel chrono-log aggregometric analysis
Method in brief: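 Gel-filtered (BSA–Sepharose 2B) human platelets at 1.5 × 10^5/μl in modified Tyrode's buffer pH 7.4, prewarmed 5 min at 37 °C with stirring. Thrombin (final 2.4 nM) preincubated 10 min at 37 °C with compound, then added. Turbidimetric aggregation recorded 10 min (0.77 % DMSO final). Result given as % of control; eight independent experiments in duplicate.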

Prothrombin [9] = molecular target: T1, Prothrombin; assay: Inhibition of human thrombin assessed as inhibition of band decaying corresponding to fibrinogen gamma chains at IC50 after 30 mins by SDS-PAGE analysis
Method in brief: (§2)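 Fibrinogen isolated from human plasma, containing factor XIII (3 mg/ml in 50 mM TBS, 5 mM CaCl2), mixed with thrombin (final 10.4 nM) that was preincubated with compound. Incubated at 37 °C and stopped at 5, 15 or 30 min with urea/SDS/β-mercaptoethanol buffer. Run on 7.5 % SDS-PAGE with Coomassie stain. Aα, γ, γ–γ dimer and α-polymer bands scored.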

Prothrombin [10] = molecular target: T1, Prothrombin; assay: Inhibition of human thrombin assessed as inhibition of fibrinogen alpha polymer formation at IC50 after 15 mins by SDS-PAGE analysis; method in brief: as §2
Prothrombin [11] = molecular target: T1, Prothrombin; assay: Inhibition of human thrombin assessed as inhibition of fibrinogen gamma-gamma chain formation at IC50 after 15 mins by SDS-PAGE analysis; method in brief: as §2
Prothrombin [12] = molecular target: T1, Prothrombin; conditions: 5 uM
Prothrombin [13] = molecular target: T1, Prothrombin; assay: Inhibition of human thrombin assessed as inhibition of band decaying corresponding to fibrinogen Aalpha chains at IC50 after 30 mins by SDS-PAGE analysis; method in brief: as §2
Prothrombin [14] = molecular target: T1, Prothrombin; assay: Inhibition of human thrombin assessed as inhibition of fibrinogen gamma-gamma chain formation at IC50 after 5 mins by SDS-PAGE analysis; method in brief: as §2
Prothrombin [15] = molecular target: T1, Prothrombin; assay: Inhibition of human thrombin assessed as response unit at 1000 uM by BIAcore analysis
Method in brief: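 Thrombin amine-coupled on a CM5 chip (NHS/EDC, acetate pH 6.0), 25 °C, PBS pH 7.4 running buffer. Polyphenol (100 μl) injected for 600 s at 10 μl/min, followed by 200 s PBS dissociation. Bound level read in RU. Channel regenerated with 0.1 M NaOH and 0.1 M HCl.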

Prothrombin [16] = molecular target: T1, Prothrombin; assay: Inhibition of human thrombin assessed as inhibition of fibrinogen alpha-polymer formation at IC50 after 5 mins by SDS-PAGE analysis; method in brief: as §2
Prothrombin [17] = molecular target: T1, Prothrombin; conditions: 150 to 1000 uM
Prothrombin [18] = molecular target: T1, Prothrombin; conditions: 150 to 1000 uM; remark: listed apart in the source
Prothrombin [19] = molecular target: T1, Prothrombin; assay: Inhibition of human thrombin assessed as inhibition of fibrinogen alpha-polymer formation at 250 uM after 5 mins by SDS-PAGE analysis
Method in brief: (§3)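 Thrombin preincubated 10 min at 37 °C with compound, then mixed with human fibrinogen (3 mg/ml, containing factor XIII) in 50 mM TBS with 5 mM CaCl2; final thrombin 10.4 nM, 37 °C. Stopped at 5, 15, 30 min with urea/SDS/β-mercaptoethanol buffer. Run on 7.5% SDS-PAGE, Coomassie stained, scored for γ–γ dimer and α-polymer bands.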

Prothrombin [20] = molecular target: T1, Prothrombin; assay: Inhibition of human thrombin assessed as inhibition of fibrinogen gamma-gamma chain formation at 250 uM after 5 mins by SDS-PAGE analysis; method in brief: as §3
[21] = molecular target: Urokinase-type plasminogen activator (Homo sapiens, UniProt P00749); assay: Inhibition of urokinase amidolytic activity (unknown origin)
Prothrombin [22] = molecular target: T1, Prothrombin; assay: Inhibition of thrombin (unknown origin) assessed as hydrolysis of N-benzoyl-phenylalanylvalyl-arginine-paranitroanilide
Trypsin = Trypsin (Homo sapiens, UniProt P07477+P07478+P35030); assay: Inhibition of trypsin amidolytic activity (unknown origin); format: protein assay
Prothrombin [23] = molecular target: T1, Prothrombin; assay: Inhibition of human thrombin assessed as inhibition of fibrinogen alpha-polymer formation at 250 uM after 15 mins by SDS-PAGE analysis; method in brief: as §3
Prothrombin [24] = molecular target: T1, Prothrombin; assay: Inhibition of human thrombin assessed as decrease in platelet aggregation at 25 to 250 uM preincubated for 10 mins measured for 10 mins by dual channel chrono-log aggregometric analysis
Method in brief: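 Human plasma thrombin (17.6 nM in 50 mM TBS, pH 7.4) preincubated 10 min at 37 °C with compound from 50% DMSO stock (9:1 v/v). Added to gel-filtered human platelets in modified Tyrode's buffer (1.5 × 10^5/μl), pre-warmed 5 min at 37 °C with stirring; final thrombin 2.4 nM, DMSO 0.77%. Turbidimetric aggregation followed for 10 min. Given as % of solvent control; eight independent experiments in duplicate.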

Prothrombin [25] = molecular target: T1, Prothrombin; assay: Inhibition of human thrombin assessed as inhibition of fibrinogen polymerization at 1000 uM preincubated for 10 mins followed by fibrionogen addition measured for 20 mins
Method in brief: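 Thrombin preincubated 10 min at 37 °C with compound, then added to human fibrinogen (3 mg/ml) in 50 mM TBS, 5 mM CaCl2, pH 7.4; final thrombin 10.4 nM. Turbidity at 595 nm read every 12 s for 20 min at 37 °C. Vmax expressed as % of solvent control; mean ± SD of 12 independent experiments in duplicate.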

Prothrombin [26] = molecular target: T1, Prothrombin; assay: Inhibition of human thrombin assessed as inhibition of fibrinogen gamma-gamma chain formation at 250 uM after 15 mins by SDS-PAGE analysis; method in brief: as §3
Prothrombin [27] = molecular target: T1, Prothrombin; conditions: 50 to 1000 uM
Prothrombin [28] = molecular target: T1, Prothrombin; conditions: 75 to 750 uM
Prothrombin [29] = molecular target: T1, Prothrombin; assay: Inhibition of human thrombin assessed as inhibition of fibrinogen gamma-gamma chain formation at 15 uM after 5 mins by SDS-PAGE analysis; method in brief: as §2
Prothrombin [30] = molecular target: T1, Prothrombin; assay: Inhibition of human thrombin assessed as inhibition of fibrinogen polymerization at 50 uM preincubated for 10 mins followed by fibrionogen addition measured for 20 mins; method in brief: as §1
Prothrombin [31] = molecular target: T1, Prothrombin; assay: Inhibition of human thrombin assessed as inhibition of band decaying corresponding to fibrinogen Aalpha chains at 15 uM after 5 mins by SDS-PAGE analysis; method in brief: as §2
Prothrombin [32] = molecular target: T1, Prothrombin; assay: Inhibition of human thrombin assessed as inhibition of band decaying corresponding to fibrinogen gamma chains at 15 uM after 5 mins by SDS-PAGE analysis; method in brief: as §2
Prothrombin [33] = molecular target: T1, Prothrombin; assay: Inhibition of human thrombin assessed as inhibition of fibrinogen alpha-polymer formation at 15 uM after 5 mins by SDS-PAGE analysis; method in brief: as §2

## Oc1cc(O)c2c(c1)O[C@H](c1ccc(O)c(O)c1)[C@@H](O)C2
Prothrombin [1]
  inhibition: Active
Prothrombin [2]
  inhibition: inactive
Prothrombin [3]
  inhibition: inactive
Prothrombin [4]
  Ka: 2.03 ×10⁴ /M
Prothrombin [5]
  inhibition: inactive
Prothrombin [6]
  inhibition: Dose-dependent effect

## C[C@@H]1O[C@@H](OC[C@H]2O[C@@H](Oc3c(-c4ccc(O)c(O)c4)oc4cc(O)cc(O)c4c3=O)[C@H](O)[C@@H](O)[C@@H]2O)[C@H](O)[C@H](O)[C@H]1O
Prothrombin [7]
  inhibition: inactive

## Oc1cc(O)c2cc(O)c(-c3ccc(O)c(O)c3)[o+]c2c1
Prothrombin [8]
  inhibition: Dose-dependent effect
Prothrombin [1]
  inhibition: Active
Prothrombin [2]
  inhibition: Dose-dependent effect
Prothrombin [9]
  inhibition: inactive
Prothrombin [10]
  inhibition: inactive
Prothrombin [11]
  inhibition: inactive
Prothrombin [12]
  inhibition: Active
Prothrombin [13]
  inhibition: inactive
Prothrombin [14]
  inhibition: Active
Prothrombin [15]
  RU: 2250
Prothrombin [6]
  inhibition: Dose-dependent effect
Prothrombin [16]
  inhibition: Active

## O=C(O)c1cc(O)c(O)c(O)c1
Prothrombin [7]
  inhibition: inactive

## Oc1cc(O)c2c(c1)O[C@H](c1ccc(O)c(O)c1)[C@H](O)C2
Prothrombin [1]
  inhibition: Active
Prothrombin [2]
  inhibition: inactive
Prothrombin [17]
  inhibition: inactive
Prothrombin [4]
  Ka: 1.92 ×10² /M
Prothrombin [6]
  inhibition: Dose-dependent effect
Prothrombin [18]
  inhibition: inactive

## COc1ccc([C@@H]2CC(=O)c3c(O)cc(O)cc3O2)cc1O
Prothrombin [7]
  inhibition: inactive

## Oc1cc(O)c2c(c1)O[C@H](c1ccc(O)c(O)c1)[C@H](O)[C@H]2c1c(O)cc(O)c2c1O[C@H](c1ccc(O)c(O)c1)[C@H](O)C2
Prothrombin [7]
  inhibition: inactive

## O=c1c(-c2ccc(O)cc2)coc2cc(O)cc(O)c12
Prothrombin [7]
  inhibition: inactive

## O=C(O)Cc1ccc(O)cc1
Prothrombin [7]
  inhibition: inactive

## COc1cc(C2Oc3cc([C@H]4Oc5cc(O)cc(O)c5C(=O)[C@@H]4O)ccc3OC2CO)ccc1O (some centres undefined) [SILIBININ]
Prothrombin [1]
  inhibition: Active
Prothrombin [2]
  inhibition: Dose-dependent effect
Prothrombin [19]
  inhibition: Active
Prothrombin [20]
  inhibition: Active
[21]
  IC50: 21 µM
Prothrombin [22]
  IC50: 20.9 µM
Trypsin
  IC50: 3.7 µM
Prothrombin [23]
  inhibition: inactive
Prothrombin [24]
  inhibition: Active
Prothrombin [4]
  Ka: 5.39 ×10⁴ /M
Prothrombin [25]
  inhibition: Active
Prothrombin [15]
  RU: 1420
Prothrombin [26]
  inhibition: inactive
Prothrombin [6]
  inhibition: Dose-dependent effect

## OC[C@H]1O[C@@H](Oc2cc3c(O[C@@H]4O[C@H](CO)[C@@H](O)[C@H](O)[C@H]4O)cc(O)cc3[o+]c2-c2ccc(O)c(O)c2)[C@H](O)[C@@H](O)[C@@H]1O
Prothrombin [2]
  inhibition: inactive
Prothrombin [27]
  inhibition: inactive
Prothrombin [4]
  Ka: 1.15 ×10² /M
Prothrombin [6]
  inhibition: Dose-dependent effect
Prothrombin [28]
  inhibition: inactive

## O=C1C[C@@H](c2ccc(O)cc2)Oc2cc(O)cc(O)c21
Prothrombin [7]
  inhibition: inactive

## O=c1c(O)c(-c2ccc(O)c(O)c2)oc2cc(O)cc(O)c12 [QUERCETIN]
Prothrombin [8]
  inhibition: Dose-dependent effect
Prothrombin [1]
  inhibition: Active
Prothrombin [2]
  inhibition: Dose-dependent effect
Prothrombin [29]
  inhibition: Active
Prothrombin [9]
  inhibition: inactive
[21]
  IC50: 12.1 µM
Prothrombin [10]
  inhibition: inactive
Prothrombin [30]
  inhibition: Active
Prothrombin [22]
  IC50: 30 µM
Trypsin
  IC50: 15.4 µM
Prothrombin [11]
  inhibition: inactive
Prothrombin [31]
  inhibition: Active
Prothrombin [32]
  inhibition: Active
Prothrombin [13]
  inhibition: inactive
Prothrombin [4]
  Ka: 2.59 ×10⁷ /M
Prothrombin [14]
  inhibition: Active
Prothrombin [15]
  RU: 1880
Prothrombin [6]
  inhibition: Dose-dependent effect
Prothrombin [33]
  inhibition: Active
Prothrombin [16]
  inhibition: Active

## COc1ccc([C@@H]2CC(=O)c3c(O)cc(O[C@@H]4O[C@H](CO[C@@H]5O[C@@H](C)[C@H](O)[C@@H](O)[C@H]5O)[C@@H](O)[C@H](O)[C@H]4O)cc3O2)cc1O
Prothrombin [7]
  inhibition: inactive

## O=C(/C=C/c1ccc(O)c(O)c1)O[C@@H]1C[C@](O)(C(=O)O)C[C@@H](O)[C@H]1O
Prothrombin [7]
  inhibition: inactive

## O=C(O)/C=C/c1ccc(O)cc1
Prothrombin [7]
  inhibition: inactive

## C[C@@H]1O[C@@H](O[C@H]2[C@H](Oc3cc(O)c4c(c3)O[C@H](c3ccc(O)cc3)CC4=O)O[C@H](CO)[C@@H](O)[C@@H]2O)[C@H](O)[C@H](O)[C@H]1O
Prothrombin [7]
  inhibition: inactive
